# SENP1 FRET inh – human SENP1 catalytic domain inhibitors, primary screen, biochemical, FRET, uHTS; inhibition, % at 10 µM; recombinant SENP1 catalytic domain, CyPet-SUMO1-YPet FRET cleavage; Sentrin-specific protease 1 (Homo sapiens), Q9P0U3; 360,000 tested, 0.21% active;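 active = inhibition at least 30% at 10 µM, raw YFP signal under a set limit, fluorescence ratio 0.5 to 1.5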
# Target sequence (Q9P0U3 419-644 limits assumed): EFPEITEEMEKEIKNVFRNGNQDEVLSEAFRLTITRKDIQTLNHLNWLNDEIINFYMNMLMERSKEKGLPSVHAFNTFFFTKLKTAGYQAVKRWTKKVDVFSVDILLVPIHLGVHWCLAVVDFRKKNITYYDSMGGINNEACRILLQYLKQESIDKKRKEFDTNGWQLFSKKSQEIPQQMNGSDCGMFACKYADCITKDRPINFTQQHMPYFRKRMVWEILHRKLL
#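 Compound: 10 µM single point, 0.5% DMSO; Test system: hSENP1 catalytic domain, recombinant; Timing: 50 min reaction at room temperature; Technique: FRET, CFP and YFP emission; Control set: no-enzyme wells low, DMSO-plus-enzyme wells high control.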
# Apaf-1 inh – inhibitors of human Apaf-1 apoptosome, primary screen, biochemical, DEVD-Rh110 fluorescence, uHTS. inhibition, % at 20 µM. Apoptotic protease-activating factor 1 (Homo sapiens), O14727. reconstituted apoptosome caspase-3 activity. 330,000 tested, 0.71% active. AID 489030, 2010; active = inhibition of at least 40% at 20 µM
#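 Assay system: Apoptosome proteins | Medium: pH 7.5 Hepes buffer with CHAPS, BSA, DTT | Also added: Cytochrome c and DEVD-Rh110 substrate | Times: 30 min plus 50 min, RT | Detection: Rhodamine 110 fluorescence at Ex 480/Em 540 nm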
# SENP8 block-1 – SENP8 protease inhibitors, primary screen, biochemical, luminescence; Sentrin-specific protease 8 (Homo sapiens), Q96LD8; purified SENP8, Z-RLRGG-aminoluciferin cleavage; inhibition, % at 10 µM; 330,000 tested, 1.2% active; AID 2540, 2010; in the data active = inhibition above about 50%
# Target sequence (Q96LD8 whole entry, looked up): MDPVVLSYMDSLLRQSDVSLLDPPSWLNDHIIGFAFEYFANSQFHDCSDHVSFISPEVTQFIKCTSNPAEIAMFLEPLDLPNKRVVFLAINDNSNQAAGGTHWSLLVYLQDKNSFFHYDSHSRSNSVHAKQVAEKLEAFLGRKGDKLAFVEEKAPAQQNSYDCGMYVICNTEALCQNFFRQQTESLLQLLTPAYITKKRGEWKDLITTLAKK
# SENP6 block – SENP6 protease inhibitors, primary screen, biochemical, luminescence, uHTS; Recombinant SENP6 catalytic domain, aminoluciferin luminescence; inhibition, % at 10 µM; 330,000 tested, 1.8% active; AID 2599, 2010;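 active = inhibition above about 50% at the single tested dose, limit read from the data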
# SENP7 inh – SENP7 protease inhibitors, primary screen, biochemical, luminescence, uHTS | recombinant SENP7, Z-RLRGG-aminoluciferin luminescence, 40 min | inhibition, % at 5 µM | 330,000 tested, 1.5% active | AID 434973, 2010;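 active = inhibition above about 50% at the single test dose, limit read from the data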
# SENP8 block-2 – human SENP8 protease inhibitors, primary screen, biochemical, fluorescence, Nedd8 protein substrate, uHTS; recombinant SENP8; inhibition, % at 20 µM; 360,000 tested, 0.64% active; AID 602440, 2012; in the data active = inhibition mostly above about 40%, no sharp cut-off; inactive = mostly below about 27%
# SENP8 inh conf – human SENP8 protease inhibitors, confirmation, biochemical, Nedd8 protein substrate, single concentration; shares compounds with SENP8 block-2; purified SENP8, Nedd8-AMC/pro-Nedd8 cleavage fluorescence, 30 min; inhibition, % at 25 µM; 1,400 tested, 15% active; in the data active = inhibition mostly above about 39%, no sharp cut-off; inactive = mostly below about 34%
# Hits are given with their value; – = inactive; · = no result shown. Rows were chosen to be rich in hits. Some 2.9% of all compounds tested hit in one or more screens of this group.
SMILES,SENP1 FRET inh,Apaf-1 inh,SENP8 block-1,SENP6 block,SENP7 inh,SENP8 block-2,SENP8 inh conf
CN1CCN(c2cc(-c3cc(O)c4ncccc4c3)ccn2)CC1,–,–,–,–,–,52,48
CCOC(=O)c1ccc(N2C(=O)Cc3ccccc3C2=O)cc1,–,–,–,–,–,63,27
COC(=O)c1ccc(NC(=O)C2CCN(C(=O)Nc3ccccc3)CC2)cc1,–,–,–,–,–,–,·
CCOc1ccc(N=Nc2ccc(O)c3ncccc23)cc1,–,–,–,–,–,–,·
CCN(CC)c1ccc(N=Cc2ccc(N(CC)CC)cc2O)cc1,–,–,–,–,–,57.6,–
COCc1cc([C@@H]2C[C@H]3CN(c4ccccc4)C(=O)[C@]34CCCN24)ccc1OC,–,–,–,–,–,42,–
CN(CCc1ccccc1)C(=O)CC1C(=O)NCCN1Cc1ccccn1 (stereo unspecified),–,·,·,·,·,–,·
COc1ccc(CCNC(=O)C2CCN(S(=O)(=O)c3cnc[nH]3)CC2)cc1OC,–,–,–,–,–,40.1,–
CC(OC(=O)Cc1n[nH]c(=O)c2ccccc12)C(=O)N(C)c1ccccc1 (stereo unspecified),–,·,·,·,·,–,·
COc1ccc(OS(=O)(=O)c2c(C)noc2C)cc1,–,–,–,–,–,48,–
CN(Cc1ccccc1)C(=O)c1ccc2nc([C@@H]3O[C@H](CO)[C@H](O)[C@H](O)[C@H]3O)[nH]c2c1,–,·,·,·,·,–,·
O=C(OCn1nnc2ccccc2c1=O)C1CCCCC1,–,–,–,–,–,42,–
FC(F)(F)c1cc(Cl)c2nc(-c3ccccc3)c(Cc3ccsc3)n2c1,–,·,·,·,·,–,·
O=C(NCc1ccc2c(c1)OCO2)c1cnc2ccccn2c1=O,–,–,–,–,–,–,·
O=[N+]([O-])c1ccc(N/N=C/c2cn(-c3ccccc3)nc2-c2ccccc2)cc1,–,–,–,–,–,–,·
COc1ccc([N+](=O)[O-])cc1NC(=O)C(C)N1CCN(C(=O)c2ccco2)CC1 (stereo unspecified),–,–,–,–,–,38,–
O=C(Nc1cc(-c2ccccc2)[nH]n1)c1ccc(Cl)cc1,–,–,–,69,67,40,–
CCCCC(CC)C(=O)Nc1cc(C(=O)NCCC)ccc1N1CCC2(CC1)CC(c1cccc(Br)c1)=NO2 (stereo unspecified),–,–,–,–,–,–,·
Cc1ccccc1C(=O)Nc1ccccn1,–,–,–,–,–,–,·
CN(C)c1cc(Nc2cccc(O)c2)c([N+](=O)[O-])c2nonc12,–,–,–,–,–,45,–
CC1(C(=O)Nc2ccccc2)Cc2c(-c3cccc(C(F)(F)F)c3)ccnc2O1 (stereo unspecified),–,·,·,·,·,–,·
Cc1ccc(NC(=S)N/N=C/c2ccc([N+](=O)[O-])s2)cc1,–,–,–,–,–,40,53
CCCNC(=O)C1(C)CCN(Cc2ccc(C(=O)OCC)cc2)C1 (stereo unspecified),–,·,·,·,·,–,·
Cc1ccc(Cc2cnc(NC(=O)/C(C#N)=C/c3ccc(-c4ccccc4[N+](=O)[O-])o3)s2)cc1,–,–,–,–,–,47,–
CCC1CCCCN1C(=O)COC(=O)COc1ccc(Br)cc1 (stereo unspecified),–,–,–,–,–,–,·
SMILES,SENP1 FRET inh,Apaf-1 inh,SENP8 block-1,SENP6 block,SENP7 inh,SENP8 block-2,SENP8 inh conf
Cc1ccc(S(=O)c2ccc([N+](=O)[O-])c3nonc23)cc1 (stereo unspecified),–,·,·,·,·,61,–
c1ccc(/N=C2\N=C(Nc3ccccn3)c3ccccc32)nc1,–,–,–,–,–,42,–
COc1ccc(OC)c(NC(=O)C2(C)CCN2Cc2ccccc2Cl)c1 (stereo unspecified),–,·,·,·,·,–,·
COc1cccc(NC(=O)c2ccccc2Oc2ccccc2)c1,–,–,–,–,–,–,·
CCOC(=O)Cn1c2ccc(OC)cc2c2nc3ccccc3nc21,–,–,–,–,–,58,–
CC(=O)Nc1ccc(CN(C)c2c(C)nc3ccc(C(=O)NCCCN4CCCC4=O)cn23)cc1,–,·,·,·,·,–,·
COc1cc(OC)cc(C(=O)Nc2cc(NC(=O)c3ccco3)ccc2OC)c1,–,–,–,–,–,–,·
COc1ccc(OC)c(S(=O)(=O)NCC(c2cccs2)N2CCc3ccccc3C2)c1 (stereo unspecified),–,–,–,–,–,–,·
Cc1ccc(/C(O)=C2\C(=O)C(=O)N(CCCN3CCOCC3)C2c2ccccc2F)cc1 (stereo unspecified),–,·,·,·,·,–,·
COc1ccc(OC)c(S(=O)(=O)Nc2cccc3c(O)cccc23)c1,–,–,–,–,–,47.5,–
COc1cccc(-c2cc(C(=O)N3CCc4ccccc4C3)no2)c1,–,–,–,–,–,58,78
CCN(C(=O)CSc1nc2scc(-c3ccccc3)c2c(=O)n1N)C1CCS(=O)(=O)C1 (stereo unspecified),–,·,·,·,·,–,·
CCOc1cc(C(c2c(C)[nH][nH]c2=O)c2c(C)[nH][nH]c2=O)ccc1OS(=O)(=O)c1ccccc1,–,–,–,–,–,44,47
N#Cc1c(-c2cccs2)nc(SCc2ccc(Cl)cc2)[nH]c1=O,–,–,–,–,–,–,·
CC(C)(C)N=C1C([N+](=O)[O-])=CC=C2C1=NC1(CCCCC1)N2O,–,–,–,–,–,–,·
CNc1cccccc1=S,–,–,–,–,–,62.1,–
CCC(c1nnc(SCC(=O)NC2CCCCC2)n1Cc1ccccc1)N(C)C (stereo unspecified),–,–,–,–,–,–,·
COc1ccc(CCNC(=O)CCC(=O)N2CCN(S(=O)(=O)c3ccc(Cl)cc3)CC2)cc1OC,–,–,–,–,–,43.6,–
O=C(COc1ccccc1)NCc1cccs1,–,–,–,–,–,42,–
CCN(CC)c1ccc(N=Cc2c(C)[nH]c3ccccc23)cc1,–,–,–,–,–,60,–
CCOC(=O)c1sc(=S)n(-c2cc(OC)ccc2OC)c1N,–,–,–,–,–,40,–
Cc1ccc(NC(=O)CS(=O)CC(=O)NCCCc2ccccc2)cc1Cl (stereo unspecified),–,–,–,–,–,41,–
